Rad51 HR inh = human RAD51 strand exchange inhibitors, primary screen, biochemical, fluorescence | hRad51 DNA strand exchange, fluorescence dequenching | actives 0.085% (n = 200,000) | AID 1385, 2008 | DNA repair protein RAD51 homolog 1 (Homo sapiens), Q06609 | inhibition, % at 10 µM;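 active = inhibition above 40% at the single screening dose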
Target sequence (Q06609 whole entry, looked up): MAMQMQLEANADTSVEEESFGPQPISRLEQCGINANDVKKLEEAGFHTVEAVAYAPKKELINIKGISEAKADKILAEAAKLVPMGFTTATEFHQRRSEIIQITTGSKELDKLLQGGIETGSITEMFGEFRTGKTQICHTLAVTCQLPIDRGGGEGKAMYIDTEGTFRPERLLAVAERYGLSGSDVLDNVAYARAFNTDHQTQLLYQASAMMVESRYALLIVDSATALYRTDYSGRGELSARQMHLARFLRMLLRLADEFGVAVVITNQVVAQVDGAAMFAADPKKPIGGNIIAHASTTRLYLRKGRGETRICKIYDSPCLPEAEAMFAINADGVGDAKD
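System: hRad51 filaments on single-stranded DNA; reagent: Fluorescein- and BHQ1-tagged 47-mer duplex; compound dosing: one concentration, 10 µM final; timing: filaments 15 min 37 °C, then compound 30 min; measured by: fluorescein emission 520 nm, excitation 485 nm; benchmarks: per-plate controls and blanks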
ROMK primary = ROMK potassium channel modulators, primary screen, cell-based, thallium flux, MLSMR library; Tet-inducible ROMK, thallium flux fluorescence; actives lie on both sides; AID 1918, 2009; actives 2% (n = 130,000); ATP-sensitive inward rectifier potassium channel 1 (Homo sapiens), P48048; B-score at 10 µM;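 active = signal ratio slope over the read window, or its plate-corrected B-score, at least 3 SD from the plate mean, either direction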;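 also: B-score of the F/F0 ratio slope over 7 to 12 s after thallium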
Target sequence (P48048 whole entry, looked up): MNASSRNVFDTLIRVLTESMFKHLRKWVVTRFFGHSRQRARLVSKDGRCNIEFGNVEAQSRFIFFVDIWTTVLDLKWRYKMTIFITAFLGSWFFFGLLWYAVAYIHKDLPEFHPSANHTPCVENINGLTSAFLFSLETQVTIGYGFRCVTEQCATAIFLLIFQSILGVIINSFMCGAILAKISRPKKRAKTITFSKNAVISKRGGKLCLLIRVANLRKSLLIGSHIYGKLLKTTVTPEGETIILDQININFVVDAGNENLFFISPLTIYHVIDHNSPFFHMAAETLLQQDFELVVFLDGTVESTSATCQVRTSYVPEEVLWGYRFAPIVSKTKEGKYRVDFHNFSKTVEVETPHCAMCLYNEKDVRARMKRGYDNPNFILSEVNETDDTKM
PKD1 inh = inhibitors of human PKD1 kinase, biochemical, fluorescence polarization; Serine/threonine-protein kinase D1 (Homo sapiens), Q15139; PKD1 kinase fluorescence polarization assay; inhibition, % (concentration not given with the values); actives 0.056% (n = 200,000); AID 797, 2007; in the data active = inhibition above about 50%
Cl transport mod = KCC2 cotransporter modulators, thallium flux, primary screen, cell-based, HEK293 KCC2, FluoZin-2 fluorescence, MLSMR. KCC2 cells, thallium flux FluoZin-2 fluorescence. B-score of Tl+ flux slope (higher = more flux/activation; lower = inhibition) at 10 µM. actives 2.2% (n = 190,000);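 active = thallium flux slope and its plate-corrected score both differing from the plate sample mean at a set confidence after two filtering rounds, in either direction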;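 also: slope of fluorescence scaled to starting intensity during 10 to 20 s after thallium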
PKD FP artifact = fluorescence polarization interference in PKD1 assay, artefact control for PKD1 inhibitor project, biochemical, 140K library; PKD1 FP assay interference counter-screen; inhibition, % at 10 µM; 85 tested, under 10 active; shares compounds with PKD1 inh; AID 1315, 2008; call rule not given here
KCC2 sec1 = KCC2 modulators in sodium-free buffer, confirmation, cell-based, HEK293 KCC2, thallium flux, secondary assay; shares compounds with Cl transport mod; FluoZin2 fluorescence; active compounds read high; normalised thallium flux (F/F0 slope) at 10 µM; actives 15% (n = 3,700); AID 1713, 2009;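 active = thallium flux slope above the same plate's solvent-only control mean plus 3 SD; inconclusive = the two replicate wells disagree; inactive = no significant difference from solvent-only control wells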
KCC2 bumet counter = thallium flux persisting under bumetanide in KCC2 cells, confirmation, counter-screen for KCC2 modulator project, cell-based, HEK293 KCC2, FluoZin2, secondary assay 3; shares compounds with Cl transport mod; HEK293-KCC2 + bumetanide/ouabain; active compounds read high; normalized thallium flux at 10 µM; actives 49% (n = 3,700);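 active = thallium entry rate above the same plate's blocked-transporter control wells by more than 3 SD; inconclusive = the two repeat wells disagree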;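 also: raw slope of fluorescence over initial fluorescence between 10 and 20 s after thallium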
KCC2 secondary2 = KCC2 modulators without ouabain present, confirmation, cell-based, HEK293 KCC2, thallium flux, FluoZin2, secondary assay 2; shares compounds with Cl transport mod; thallium flux FluoZin2 fluorescence; actives lie on both sides; F/F0 rise rate, 10–20 s post-thallium; normalized thallium flux at 10 µM; actives 23% (n = 3,700); AID 1715, 2009;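 active = thallium flux slope more than 3 SD above or below the plate's solvent-only control mean, mostly below; inconclusive = the two repeat wells disagreed; inactive = no significant shift from solvent-only controls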
HEK293 Tl flux = thallium flux modulation in parental HEK cells, confirmation, counter-screen for KCC2 modulator project, cell-based, counterscreen 1; shares compounds with Cl transport mod; HEK293 parental cells, thallium flux FluoZin2, ouabain; baseline-ratio fluorescence slope, 10–20 s after thallium; thallium flux rate (normalised fluorescence) at 10 µM; actives 46% (n = 3,700);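 active = thallium flux rate significantly above the same plate's solvent-only control wells, beyond their mean plus 3 SD; inconclusive = the two replicate wells gave conflicting results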
KCC2 retest ouab = KCC2 inhibitors and activators, ouabain retest, confirmation, HEK-KCC2 cells; shares compounds with Cl transport mod; HEK293-KCC2, thallium flux FluoZin2 fluorescence; bidirectional: low = inhibitor, high = activator; raw Tl+ flux slope (below DMSO = inhibition, above = activation) at 10 µM; actives 48% (n = 3,700); AID 1717, 2009;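 active = thallium flux slope beyond 3 SD from same-plate DMSO control mean in most replicates, usually higher, sometimes lower; inconclusive = repeat tests gave conflicting results; inactive = no significant difference from controls in most replicates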;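 also: slope of initial-normalized fluorescence between seconds 10 and 20 after thallium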
HEK293 Tl flux2 = native HEK Tl+ uptake effects, second counter-screen – HEK cells, counterscreen 2, counter-screen for KCC2 modulator project, confirmation; thallium flux slope at 10 µM; shares compounds with Cl transport mod; HEK293 parental, thallium flux FluoZin-2 fluorescence slope; actives 33% (n = 3,700);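 active = thallium flux slope above the same plate's solvent-control mean plus 3 SD in both duplicate wells; inconclusive = duplicate wells that disagreed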;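 also: run without ouabain in cells lacking the KCC2 cotransporter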
ROMK retest = ROMK channel modulator hit retest, confirmation, cell-based, thallium flux, duplicate, resupplied hits. shares compounds with ROMK primary. fluorescence ratio; active compounds read low. normalized thallium flux (F/F0 slope) at 10 µM. actives 54% (n = 3,000);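 active = Flux at 10 µM at least 3 SD below or above vehicle control mean in one or both replicates; inconclusive = no clear call, values can overlap the other calls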
Hits are given with their value; 0 = inactive; ? = inconclusive; - = no result shown. An excerpt weighted towards active compounds, which were near 3% of everything screened.

SMILES | Rad51 HR inh | ROMK primary | PKD1 inh | Cl transport mod | KCC2 sec1 | KCC2 bumet counter | KCC2 secondary2 | HEK293 Tl flux | KCC2 retest ouab | HEK293 Tl flux2 | others
Cc1cccc(NP(C)(=O)c2nc3c(s2)CCCC3)c1 (configuration not stated) | - | 0 | 0 | 0 | - | - | - | - | - | -
Cc1ccccc1C1=NCC(=S)Nc2ccc(Cl)cc21 | 0 | 0 | 0 | 5.7 | - | - | - | - | - | -
CN1/C(=C\C=C\C2=[N+](C)c3ccc4ccccc4c3C2(C)C)C(C)(C)c2ccccc21 | 0 | - | 0 | -6 | - | - | - | - | - | -
CCC(C)n1c(O)c(C=Nc2cccc(C(F)(F)F)c2)c(=O)[nH]c1=S (configuration not stated) | 0 | 0 | 0 | 0 | 0 | 0.018 | 0 | 0.019 | 0.025 | 0.015
O=c1[nH]c(=O)n(Cc2ccc(F)cc2)c(O)c1C=NCc1cccnc1 | 0 | - | 0 | 4.4 | 0 | 0 | 0 | 0 | 0 | 0
O=C(COc1ccc(Cl)cc1Cl)N1CCN(C/C=C/c2ccccc2)CC1 | 0 | 0 | 0 | -6.8 | 0 | 0 | 0 | 0 | 0 | 0
O=C(O)c1sc2cc(Cl)ccc2c1Cl | - | - | - | 0 | - | - | - | - | - | -
CC(C)C[C@H](NC(=O)[C@@H]1CCCN1C(=O)[C@@H](N)Cc1ccc(O)cc1)C(=O)NCC(N)=O | 0 | 0 | 0 | -3.1 | ? | 0.0057 | 0 | ? | 0 | 0
CCCCCCn1c(O)c(C=NCCN2CCOCC2)c(=O)[nH]c1=O | - | 0 | 0 | 0 | - | - | - | - | - | -
CCCC(=O)OCC[N+](C)(C)C | 0 | - | 0 | 4.9 | ? | 0 | 0 | 0 | 0 | 0
O=c1[nH]c(=S)n(Cc2ccco2)c(O)c1C=NCc1cccs1 | 0 | 0 | 0 | -3.2 | 0 | 0 | ? | 0 | 0.02 | 0
O=c1[nH]c(=O)n(Cc2ccco2)c(O)c1C=NCc1cccs1 | 0 | 0 | 0 | - | - | - | - | - | - | -
COc1cccc(C2=NOC(C(=O)N3CCC4(CC3)OCCO4)C2)c1 (configuration not stated) | 87 | - | 0 | 0 | - | - | - | - | - | -
COC(=O)c1ccc(COc2cc(C)cc3oc(=O)c4c(c23)CCCC4)o1 | 0 | 0 | 0 | - | 0 | 0 | 0 | 0.0049 | ? | 0
CCCCn1c(O)c(/C=C/C=Nc2ccccc2)c(=O)[nH]c1=O | 0 | - | 0 | -4.7 | 0.0026 | -0.0018 | 0.025 | 0.0019 | 0.0084 | 0.007
CN1C2c3ccccc3C3C4c5ccccc5C(C31)C(C2[N+](=O)[O-])N4C (configuration not stated) | 0 | - | - | 0 | - | - | - | - | - | -
S=C1Nc2ccccc2Sc2ccccc21 | 0 | 0 | 0 | 48 | 0.019 | 0.075 | 0 | 0.054 | 0.053 | 0.013
CN1CCN(c2cccc3c2C(=O)c2ccccc2C3=O)CC1 | 0 | 0 | 101 | 0 | - | - | - | - | - | - | PKD FP artifact=0
COc1cc(C(=S)N2CCOCC2)cc(OC)c1OC(=O)Cc1ccccc1 | 0 | 0 | 0 | -5.4 | ? | 0.006 | 0.021 | 0 | 0 | 0
CN1CCN(/N=C/c2c(O)n(Cc3ccc(F)cc3)c(=O)[nH]c2=O)CC1 | 0 | - | - | 0 | - | - | - | - | - | -
Clc1ccc2c(c1)C(c1ccccc1Cl)=NCc1nnc(Br)n1-2 | 0 | 0 | 0 | 0 | - | - | - | - | - | -
CCC(C)N1C(=O)NC(=O)C2(Cc3cc(C)ccc3N(C)C2)C1=O (configuration not stated) | 0 | 0 | 0 | 0 | - | - | - | - | - | -
CNc1cc(Cl)c2nonc2c1[N+](=O)[O-] | 0 | 0 | 0 | -4.6 | 0 | 0.007 | ? | 0 | 0 | 0
Cc1cc([N+](=O)[O-])c(Cl)cc1NC(=O)C(C)C | 0 | 0 | 0 | 0 | - | - | - | - | - | -
CC(C)c1oc(=O)cc2c1[C@@H](O)[C@H]1OC(=O)[C@@]3(C)C[C@@H](O)[C@@H](O)[C@@]2(C)C13 (some centres not stated) | 0 | 0 | 0 | 5.5 | 0 | 0 | 0 | ? | 0 | 0
SMILES | Rad51 HR inh | ROMK primary | PKD1 inh | Cl transport mod | KCC2 sec1 | KCC2 bumet counter | KCC2 secondary2 | HEK293 Tl flux | KCC2 retest ouab | HEK293 Tl flux2 | others
Cc1cc(OCC(=O)O)c2c3c(c(=O)oc2c1)CCCC3 | 0 | - | 0 | 0 | - | - | - | - | - | -
OCc1cnc[nH]1 | 0 | - | 0 | 0 | - | - | - | - | - | -
Oc1ccc2c3c1O[C@H]1c4oc5ccccc5c4C[C@@]4(O)[C@@H](C2)N(CC2CC2)CC[C@]314 | 0 | - | - | 0 | - | - | - | - | - | -
NNC(=O)c1ccc(Cl)cc1 | 0 | 0 | 0 | 4.3 | 0 | 0 | 0 | 0 | 0 | 0
CNc1ccc2oc(C[C@H]3O[C@@]4(CC[C@H]3C)O[C@H]([C@H](C)C(=O)c3ccc[nH]3)[C@H](C)C[C@H]4C)nc2c1C(=O)O | 0 | - | - | 7.4 | 0 | 0.0092 | 0 | ? | ? | 0
NC(=O)c1cn(C2OC(CO)C(O)C2O)c2ncnc(N)c12 (configuration not stated) | 0 | 4 | 94 | 0 | - | - | - | - | - | - | PKD FP artifact=0;ROMK retest=0
COC(=O)C(O)(c1ccc(N(C)C(=O)c2cccs2)cc1)C(F)(F)F (configuration not stated) | 0 | 0 | 0 | 0 | - | - | - | - | - | -
CC(C)n1c(O)c(C=NCc2cccnc2)c(=O)[nH]c1=S | 0 | - | - | 0 | - | - | - | - | - | -
CC(C)CC(NC(=O)C1CCCCC1)C(=O)N1CCC2(CC1)OCCO2 (configuration not stated) | 0 | 0 | 0 | - | - | - | - | - | - | -
COP(=O)(OC)C(NC(C)=O)C(Cl)(Cl)Cl (configuration not stated) | 0 | 0 | 0 | 0 | - | - | - | - | - | -

Bioassay records: PubChem BioAssay, several laboratories
